{"source": "ChEMBL document CHEMBL5724801", "about": "“EUbOPEN Chemogenomics Library - Multiplex” (2024)", "system": "U2OS", "test": "Multiplex assay against U2OS", "type": "toxicity, cell-based", "conditions": "human", "method_in_brief": "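Hoechst33342, BioTracker Green Microtubule Cytoskeleton Dye, MitoTracker Red and Annexin V Alexa Fluor 680 were added to live cells at seeding, and imaging on a CQ1 microscope at 37°C and 5% CO2 followed compound addition. Gating by CellPathfinder machine learning separated cells into Hoechst high-intensity objects or normal cells, then normal cells into healthy, pyknosed or fragmented nuclei, then pyknosed cells into mitotic or apoptotic. Per cents of healthy-nucleus cells are reported for the tubulin, mitochondrial-mass and membrane-permeability phenotypes.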", "key": {"[1]": {"conditions": "12 h, 10 µM, compound concentration 10 uM"}, "[2]": {"conditions": "24 h, 10 µM, compound concentration 10 uM"}, "[3]": {"conditions": "48 h, 10 µM, compound concentration 10 uM"}, "[4]": {"conditions": "12 h, 1 µM, compound concentration 1 uM"}, "[5]": {"conditions": "24 h, 1 µM, compound concentration 1 uM"}, "[6]": {"conditions": "48 h, 1 µM, compound concentration 1 uM"}}, "note": "Values joined by “and” are separate entries in the source; they are usually repeats but may differ in a detail not shown here. Identical values can stand only once."}
{"smiles": "CC(=O)O[C@H]1C(=O)[C@@]2(C)[C@H]([C@H](OC(=O)c3ccccc3)[C@]3(O)C[C@H](OC(=O)[C@H](O)[C@@H](NC(=O)c4ccccc4)c4ccccc4)C(C)=C1C3(C)C)[C@]1(OC(C)=O)CO[C@@H]1C[C@@H]2O", "note": "[PACLITAXEL]", "values": [{"measurement": "Population Apoptotic (%)", "setting": "[1]", "value": "64% and 71%"}, {"measurement": "Population Fragmented Nuclei (%)", "setting": "[1]", "value": "28% and 16%"}, {"measurement": "Population Healthy Nuclei (%)", "setting": "[1]", "value": "46% and 60%"}, {"measurement": "Population Hoechst High Intensity Objects (%)", "setting": "[1]", "value": "8% and 3%"}, {"measurement": "Population Membrane Permeable-Phenotype (%)", "setting": "[1]", "value": "23% and 10%"}, {"measurement": "Population Mitochondria Different-Phenotype (%)", "setting": "[1]", "value": "25% and 30%"}, {"measurement": "Population Mitotic Cells (%)", "setting": "[1]", "value": "35% and 28%"}, {"measurement": "Population Normal (%)", "setting": "[1]", "value": "91% and 96%"}, {"measurement": "Population Pyknosed Nuclei (%)", "setting": "[1]", "value": "24% and 23%"}, {"measurement": "Population Tubulin-Different-Phenotype (%)", "setting": "[1]", "value": "16% and 14%"}, {"measurement": "Total Cell Count", "setting": "[1]", "value": "200 and 94"}, {"measurement": "Population Apoptotic (%)", "setting": "[2]", "value": "69% and 58%"}, {"measurement": "Population Fragmented Nuclei (%)", "setting": "[2]", "value": "33% and 25%"}, {"measurement": "Population Healthy Nuclei (%)", "setting": "[2]", "value": "36% and 48%"}, {"measurement": "Population Hoechst High Intensity Objects (%)", "setting": "[2]", "value": 4, "unit": "%"}, {"measurement": "Population Membrane Permeable-Phenotype (%)", "setting": "[2]", "value": "21% and 15%"}, {"measurement": "Population Mitochondria Different-Phenotype (%)", "setting": "[2]", "value": "44% and 34%"}, {"measurement": "Population Mitotic Cells (%)", "setting": "[2]", "value": "30% and 41%"}, {"measurement": "Population Normal (%)", "setting": "[2]", "value": 95, "unit": "%"}, {"measurement": "Population Pyknosed Nuclei (%)", "setting": "[2]", "value": "29% and 26%"}, {"measurement": "Population Tubulin-Different-Phenotype (%)", "setting": "[2]", "value": "13% and 18%"}, {"measurement": "Total Cell Count", "setting": "[2]", "value": "198 and 95"}, {"measurement": "Population Apoptotic (%)", "setting": "[3]", "value": "76% and 70%"}, {"measurement": "Population Fragmented Nuclei (%)", "setting": "[3]", "value": "35% and 27%"}, {"measurement": "Population Healthy Nuclei (%)", "setting": "[3]", "value": "30% and 31%"}, {"measurement": "Population Hoechst High Intensity Objects (%)", "setting": "[3]", "value": "12% and 8%"}, {"measurement": "Population Membrane Permeable-Phenotype (%)", "setting": "[3]", "value": "27% and 14%"}, {"measurement": "Population Mitochondria Different-Phenotype (%)", "setting": "[3]", "value": "29% and 50%"}, {"measurement": "Population Mitotic Cells (%)", "setting": "[3]", "value": "23% and 29%"}, {"measurement": "Population Normal (%)", "setting": "[3]", "value": "87% and 91%"}, {"measurement": "Population Pyknosed Nuclei (%)", "setting": "[3]", "value": "33% and 41%"}, {"measurement": "Population Tubulin-Different-Phenotype (%)", "setting": "[3]", "value": "16% and 25%"}, {"measurement": "Total Cell Count", "setting": "[3]", "value": "203 and 98"}]}
{"smiles": "CC(=O)NCC(=O)N1[C@@H]2CC[C@H]1c1ccc(Nc3ncc(C(F)(F)F)c(NC4CCC4)n3)cc12", "note": "[PF-03814735]", "values": [{"measurement": "Population Apoptotic (%)", "setting": "[4]", "value": "43.59% and 56.25%"}, {"measurement": "Population Fragmented Nuclei (%)", "setting": "[4]", "value": "3.86% and 3.61%"}, {"measurement": "Population Healthy Nuclei (%)", "setting": "[4]", "value": "82.46% and 86.75%"}, {"measurement": "Population Hoechst High Intensity Objects (%)", "setting": "[4]", "value": 0, "unit": "%"}, {"measurement": "Population Membrane Permeable-Phenotype (%)", "setting": "[4]", "value": "2.55% and 3.47%"}, {"measurement": "Population Mitochondria Different-Phenotype (%)", "setting": "[4]", "value": "0% and 6.25%"}, {"measurement": "Population Mitotic Cells (%)", "setting": "[4]", "value": "56.41% and 43.75%"}, {"measurement": "Population Normal (%)", "setting": "[4]", "value": 100, "unit": "%"}, {"measurement": "Population Pyknosed Nuclei (%)", "setting": "[4]", "value": "13.68% and 9.64%"}, {"measurement": "Population Tubulin-Different-Phenotype (%)", "setting": "[4]", "value": "2.55% and 1.39%"}, {"measurement": "Total Cell Count", "setting": "[4]", "value": "285 and 166"}, {"measurement": "Population Apoptotic (%)", "setting": "[1]", "value": "36.84% and 50%"}, {"measurement": "Population Fragmented Nuclei (%)", "setting": "[1]", "value": "4.71% and 6.5%"}, {"measurement": "Population Healthy Nuclei (%)", "setting": "[1]", "value": "58.45% and 47.97%"}, {"measurement": "Population Hoechst High Intensity Objects (%)", "setting": "[1]", "value": "0.28% and 0%"}, {"measurement": "Population Membrane Permeable-Phenotype (%)", "setting": "[1]", "value": "5.69% and 15.25%"}, {"measurement": "Population Mitotic Cells (%)", "setting": "[1]", "value": "63.16% and 50%"}, {"measurement": "Population Normal (%)", "setting": "[1]", "value": "99.72% and 100%"}, {"measurement": "Population Pyknosed Nuclei (%)", "setting": "[1]", "value": "36.84% and 45.53%"}, {"measurement": "Population Tubulin-Different-Phenotype (%)", "setting": "[1]", "value": "7.58% and 8.47%"}, {"measurement": "Total Cell Count", "setting": "[1]", "value": "362 and 123"}, {"measurement": "Population Apoptotic (%)", "setting": "[5]", "value": "52.86% and 55.56%"}, {"measurement": "Population Fragmented Nuclei (%)", "setting": "[5]", "value": "3.18% and 2.94%"}, {"measurement": "Population Healthy Nuclei (%)", "setting": "[5]", "value": "72.08% and 75.88%"}, {"measurement": "Population Hoechst High Intensity Objects (%)", "setting": "[5]", "value": "0.35% and 0%"}, {"measurement": "Population Membrane Permeable-Phenotype (%)", "setting": "[5]", "value": "1.96% and 5.43%"}, {"measurement": "Population Mitochondria Different-Phenotype (%)", "setting": "[5]", "value": "0% and 7.75%"}, {"measurement": "Population Mitotic Cells (%)", "setting": "[5]", "value": "47.14% and 44.44%"}, {"measurement": "Population Normal (%)", "setting": "[5]", "value": "99.65% and 100%"}, {"measurement": "Population Pyknosed Nuclei (%)", "setting": "[5]", "value": "24.73% and 21.18%"}, {"measurement": "Population Tubulin-Different-Phenotype (%)", "setting": "[5]", "value": "0.49% and 3.88%"}, {"measurement": "Total Cell Count", "setting": "[5]", "value": "284 and 170"}, {"measurement": "Population Apoptotic (%)", "setting": "[2]", "value": "67.23% and 80%"}, {"measurement": "Population Fragmented Nuclei (%)", "setting": "[2]", "value": "5.92% and 4.1%"}, {"measurement": "Population Healthy Nuclei (%)", "setting": "[2]", "value": "27.04% and 26.23%"}, {"measurement": "Population Hoechst High Intensity Objects (%)", "setting": "[2]", "value": "0% and 0.81%"}, {"measurement": "Population Membrane Permeable-Phenotype (%)", "setting": "[2]", "value": "10.42% and 12.5%"}, {"measurement": "Population Mitotic Cells (%)", "setting": "[2]", "value": "32.77% and 20%"}, {"measurement": "Population Normal (%)", "setting": "[2]", "value": "100% and 99.19%"}, {"measurement": "Population Pyknosed Nuclei (%)", "setting": "[2]", "value": "67.04% and 69.67%"}, {"measurement": "Total Cell Count", "setting": "[2]", "value": "355 and 123"}, {"measurement": "Population Apoptotic (%)", "setting": "[6]", "value": "69.39% and 73.33%"}, {"measurement": "Population Fragmented Nuclei (%)", "setting": "[6]", "value": "2.78% and 6.88%"}, {"measurement": "Population Healthy Nuclei (%)", "setting": "[6]", "value": "63.19% and 55.62%"}, {"measurement": "Population Hoechst High Intensity Objects (%)", "setting": "[6]", "value": "0.69% and 0%"}, {"measurement": "Population Membrane Permeable-Phenotype (%)", "setting": "[6]", "value": "3.85% and 7.87%"}, {"measurement": "Population Mitochondria Different-Phenotype (%)", "setting": "[6]", "value": "0% and 15.73%"}, {"measurement": "Population Mitotic Cells (%)", "setting": "[6]", "value": "30.61% and 26.67%"}, {"measurement": "Population Normal (%)", "setting": "[6]", "value": "99.31% and 100%"}, {"measurement": "Population Pyknosed Nuclei (%)", "setting": "[6]", "value": "34.03% and 37.5%"}, {"measurement": "Population Tubulin-Different-Phenotype (%)", "setting": "[6]", "value": "6.04% and 10.11%"}, {"measurement": "Total Cell Count", "setting": "[6]", "value": "290 and 160"}, {"measurement": "Population Apoptotic (%)", "setting": "[3]", "value": "78.97% and 93.41%"}, {"measurement": "Population Fragmented Nuclei (%)", "setting": "[3]", "value": "6.71% and 1.74%"}, {"measurement": "Population Healthy Nuclei (%)", "setting": "[3]", "value": "14.29% and 19.13%"}, {"measurement": "Population Hoechst High Intensity Objects (%)", "setting": "[3]", "value": 0, "unit": "%"}, {"measurement": "Population Membrane Permeable-Phenotype (%)", "setting": "[3]", "value": "18.37% and 31.82%"}, {"measurement": "Population Mitochondria Different-Phenotype (%)", "setting": "[3]", "value": "14.29% and 4.55%"}, {"measurement": "Population Normal (%)", "setting": "[3]", "value": 100, "unit": "%"}, {"measurement": "Population Pyknosed Nuclei (%)", "setting": "[3]", "value": "79.01% and 79.13%"}, {"measurement": "Total Cell Count", "setting": "[3]", "value": "343 and 115"}]}
